Published values pooled from the literature.
Each line is one published result; the experiments were not run side by side.
Target: Dual specificity mitogen-activated protein kinase kinase 1 (MAP2K1, Homo sapiens, UniProt Q02750)

SMILES	observed	mode	technique	cells	tested at	endpoint	value
Cc1[nH]c(/C=C2\C(=O)Nc3ccc(F)cc32)c(C)c1C(=O)N[C@H]1CCN(C(=O)N(C)C)C1	enzyme activity	inhibitor			0.1 µM	remaining activity	94%
CNC(=O)c1cc(Oc2ccc(NC(=O)Nc3ccc(Cl)c(C(F)(F)F)c3)cc2)ccn1	enzyme activity	inhibitor			0.3 µM	inhibition	0%
COc1cc(/C=C/C(=O)CC(=O)/C=C/c2ccc(O)c(OC)c2)ccc1O	enzyme activity	inhibitor			1 µM	activity vs control	93%
C[C@@H]1CN(c2cc(-c3nn(C)c4ccc(OC5(C)CC5)cc34)ncn2)C[C@H](C)O1	cell-free assay		competition with immobilised ligand		1 µM	remaining binding	74%
Oc1cccc(-c2nc(N3CCOCC3)c3oc4ncccc4c3n2)c1	enzyme activity	inhibitor			10 µM	remaining activity	105%
CS(=O)(=O)N1CCCC(NC(=O)[C@H](CCC2CCCCC2)NC(=O)c2ccc(CNC(=O)c3cnc4ccccn34)cc2)C1 (stereo partly drawn)	cell-free assay		competition with immobilised ligand		0.1 µM	remaining binding	100%
Cc1ccc(Nc2nccc(N(C)c3ccc4c(C)n(C)nc4c3)n2)cc1S(N)(=O)=O	enzyme activity	inhibitor			10 µM	inhibition	1%
CC(C)(C)c1nc(-c2cccc(NS(=O)(=O)c3c(F)cccc3F)c2F)c(-c2ccnc(N)n2)s1	enzyme activity	inhibitor	radiometric		1 µM	remaining activity	94%
Cc1sc(C(=O)NC2COC2)cc1-n1cc(NC(=O)Nc2c(F)cccc2Cl)cn1	enzyme activity	inhibitor			10 µM	remaining activity	95.5%
Cn1cnc(Br)c1C1=CN(c2ncnc3[nH]cnc23)CCS1	enzyme activity	inhibitor	radiometric		2 µM	inhibition	16.9%
CCCOc1ccc([C@H]2[C@H](C(=O)O)[C@@H](c3ccc4c(c3)OCO4)CN2CC(=O)Nc2c(CC)cccc2CC)cc1	cell-free assay		competition with immobilised ligand		1 µM	remaining binding	66%
CCN(CC)CCNC(=O)c1c(C)[nH]c(/C=C2\C(=O)Nc3ccc(F)cc32)c1C	enzyme activity	inhibitor			0.3 µM	inhibition	36%
Nc1nc(Nc2ccc(S(N)(=O)=O)cc2)nn1C(=O)c1c(F)cccc1F	cell-free assay				0.5 µM	remaining signal	93.9%
COc1cc(Cl)c(C(=O)N[C@@H](CN[C@H]2CC[C@@H](N)CC2)Cc2ccc(C#N)cc2)cc1-c1ccc(CN[C@H](C)c2ccc(C)cc2)o1	enzyme activity	inhibitor			1 µM	remaining activity	98%
CCN(CC)Cc1cc(Nc2ccnc3cc(Cl)ccc23)ccc1O	cell-free assay		competition with immobilised ligand		10 µM	remaining binding	96%
CC(C)(O)c1cncc(-c2nc3ccc(F)cc3n2C2CC2)c1	cell-free assay		competition with immobilised ligand		1 µM	remaining binding	100%
CCOc1cc(-c2nncn2C)ccc1Nc1ncc2cc(C)nc(NCC(C)(C)C)c2n1	enzyme activity	inhibitor	FRET		1 µM	inhibition	16%
CNCc1ccc(-c2cc(-c3nc(-c4ccc(S(=O)(=O)C(C)C)cc4)cnc3N)on2)cc1	enzyme activity	inhibitor			2 µM	inhibition	6%

SMILES	observed	mode	technique	cells	tested at	endpoint	value
O=C(O)[C@@H]1[C@@H](Cn2nnc3ccccc3c2=O)CC[C@H]1C(=O)c1ccc(OCCC2CCOCC2)cc1	cell-free assay		competition with immobilised ligand		1 µM	remaining binding	81%
CN(c1ncccc1CNc1nc(Nc2ccc3c(c2)CC(=O)N3)ncc1C(F)(F)F)S(C)(=O)=O	enzyme activity	inhibitor			1 µM	inhibition	77.1%
CCN1CCN(Cc2ccc(NC(=O)c3ccc(C)c(Oc4ccnc5[nH]ccc45)c3)cc2C(F)(F)F)CC1	target engagement in cells	inhibitor	chemoproteomics	Huh-7	1 µM	inhibition	-41.7%
COc1cc2ncnc(Nc3ccc(Oc4ccccc4)c(C)c3C)c2cc1OC	enzyme activity	inhibitor			1 µM	inhibition	1%
CCCOc1ccc(OC)c(F)c1C(=O)c1ccc(C(=O)N[C@@H]2CNC[C@H]2NC(=O)c2ccc3[nH]ncc3c2)cc1	enzyme activity	inhibitor			10 µM	remaining activity	101%
FC(F)(F)Oc1cccc(-c2cnc3ccc(-c4ccncc4)nn23)c1	enzyme activity	inhibitor	radiometric		1 µM	activity vs control	79%
Cn1c(=O)n(-c2ccc(C(C)(C)C#N)cc2)c2c3cc(-c4cnc5ccccc5c4)ccc3ncc21	enzyme activity	inhibitor			10 µM	remaining activity	116%
Nc1nc(NC2CCCCC2)sc1C(=O)c1ccccc1	enzyme activity	inhibitor			10 µM	remaining activity	68%
O=C1NC(=O)c2cc(Nc3ccc(F)cc3)c(Nc3ccc(F)cc3)cc21	cell-free assay				0.5 µM	remaining signal	103%
Nc1cnc(N2CCc3cc(S(=O)(=O)Nc4c(F)cc(Cl)cc4F)cc(N4CCCC4=O)c32)nc1	cell-free assay		competition with immobilised ligand		1 µM	remaining binding	100%
N#CCCc1ccc2c(c1)-c1[nH]c3ccc([N+](=O)[O-])cc3c1CC(=O)N2	cell-free assay				0.5 µM	remaining signal	97.1%
CCN(CC)CCNC(=O)c1c(C)[nH]c(/C=C2\C(=O)Nc3ccc(F)cc32)c1C	enzyme activity	inhibitor			0.1 µM	remaining activity	79%
Cc1cc(-n2nc(Cc3cc(F)cc(C(F)(F)F)c3)nc2C)ccc1C(N)=O	cell-free assay		competition with immobilised ligand		1 µM	remaining binding	100%
CC(C)c1ccc(NC(=O)c2cccs2)c(-c2nc3ccccc3[nH]c2=O)c1	enzyme activity	inhibitor			1 µM	activity vs control	112%
CN([C@@H]1CCc2c(CC(=O)O)c3cc(S(C)(=O)=O)ccc3n2C1)S(=O)(=O)c1ccc(F)cc1	cell-free assay		competition with immobilised ligand		1 µM	remaining binding	98%
Nc1nc(Nc2ccccc2)sc1C(=O)c1c(F)cccc1F	enzyme activity	inhibitor			10 µM	remaining activity	96%
COc1cc(Nc2cnc(C#N)c(O[C@H](C)CN(C)C)n2)ncc1-c1cnn(C)c1	enzyme activity	inhibitor	radiometric		1 µM	remaining activity	80%
CN(C)C1CCN(CC#Cc2nn(C3CCCC3)c3nc(NCc4ccccc4)ncc23)C1 (stereo not drawn)	enzyme activity	inhibitor	FRET		0.1 µM	inhibition	9%
